# Rows were chosen to be rich in hits. Some 2.3% of all compounds tested hit in one or more screens of this group.
# TAAR1 antagonist: human TAAR1 antagonism; Q96RJ0; 1.5% of 360,000 active; CHO RD-HGA16 TAAR1, Fluo-8 calcium fluorescence, antagonist; inhibition, % at 3 µM;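 active means inhibition above a per-plate cutoff, the mean inhibition of test compounds on that plate plus 3 SD, cut at about 49% in these data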;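 further: 0% = DMSO plus EC80 beta-PEA response and 100% = DMSO alone without agonist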
# Target sequence (Q96RJ0 whole entry, looked up): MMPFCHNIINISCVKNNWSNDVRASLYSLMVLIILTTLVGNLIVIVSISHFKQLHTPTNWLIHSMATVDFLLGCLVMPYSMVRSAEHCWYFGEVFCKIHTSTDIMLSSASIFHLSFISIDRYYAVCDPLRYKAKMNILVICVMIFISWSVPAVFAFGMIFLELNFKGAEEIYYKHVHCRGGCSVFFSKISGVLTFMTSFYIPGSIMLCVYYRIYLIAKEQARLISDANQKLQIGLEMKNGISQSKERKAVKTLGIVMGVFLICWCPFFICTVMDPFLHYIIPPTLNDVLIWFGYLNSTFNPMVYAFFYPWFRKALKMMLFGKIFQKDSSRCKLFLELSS
#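 System: CHO RD-HGA16 cells bearing hTAAR1. Reagent: EC80 β-phenethylamine stimulus. Schedule: seeding 17-24 h prior, 75-min 37 °C, 30-min RT dye loading. Signal: Fluo-8 intracellular calcium dye fluorescence, real-time kinetic reads. Read-out: % inhibition from peak post-agonist over basal fluorescence ratio. Benchmarks: vehicle wells and EC80 agonist wells. Replicates: n of 1.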
# OXTR ag: activates the human oxytocin receptor; P30559; CHO-OTR cells, Fluo-8 calcium fluorescence; normalized: DMSO 0%, oxytocin 100%; activation, % at 3 µM; 0.32% of 320,000 active; AID 2435;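 active means activation above the mean of all tested compounds plus 3 SD, cutoff set per screening run, cut at about 20% in these data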;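 further: peak over basal fluorescence ratio from a 100 s FLIPR kinetic read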
# OXTR potentiate: potentiates the human oxytocin receptor response; CHO-OTR cells, Fluo-8 calcium fluorescence, potentiator mode; 0% = oxytocin EC15, 100% = EC100; activation, % at 3 µM; 0.061% of 320,000 active; AID 2445;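 active means activation above that plate's cutoff, the mean activation of tested compounds plus 3 SD, cut at about 6.6% in these data, passing the limit was not always enough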;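 further: 100% uses oxytocin at 75 nM as the full agonist control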
#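 System: human OTR in CHO cells / Also added: sub-maximal oxytocin, roughly EC15 / Control set: EC15 oxytocin low, 75 nM oxytocin high / Schedule: 6 min compound pre-incubation at room temperature, 100 s kinetic read / Compound: single-point 3.0 µM / Replication: singlicate / Technique: Fluo-8 calcium dye fluorescence / Read-out basis: % activation of max/min ratio relative to oxytocin controls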
# V1aR counter: activates human V1a receptor in oxytocin agonist counter-screen; CHO-V1R cells, Fluo-8 calcium fluorescence, agonist mode; 0% DMSO, 100% 3 nM vasopressin; activation, % at 3 µM; 0.25% of 320,000 active;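 active means activation above the mean activation of all tested compounds plus 3 SD, per screening run, cut at about 20% in these data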;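 further: signal is peak over basal fluorescence ratio across a 100 second FLIPR read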
# TAAR1 ag: agonists of human TAAR1. Q96RJ0. CHO RD-HGA16 TAAR1, Fluo-8 calcium fluorescence; vehicle wells 0%, saturating PEA agonist 100%. activation, % at 3 µM. 0.99% of 360,000 active;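 active means activation above the mean activation of all test compounds in the run plus 3 SD, cut at about 38% in these data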
#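 Repeats: no replicates (n 1) | Material: CHO-derived RD-HGA16 cells with stable Gα16 and human TAAR1 | Technique: Kinetic Fluo-8 calcium fluorescence | Schedule: 17-24 h seeding, 75 min 37 °C dye, 30 min RT | Evaluation: % activation from peak over basal fluorescence ratio, DMSO-to-PEA scaled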
# TAAR1 nonsel count: counter-screen for TAAR1 antagonists: nonselective antagonists | counterscreen cell line, calcium fluorescence, antagonist mode | 77% of 2,400 active | shares compounds with TAAR1 antagonist | inhibition, % at 3 µM | AID 651780; in the data active means inhibition above about 22%;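 further: CHO-Ga16 host cells stimulated with ATP at an EC80 level; 0% = agonist EC80 plus vehicle and 100% = vehicle without agonist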
# TAAR1 antag conf: human TAAR1 antagonism, confirmed | inhibition, % at 3 µM | shares compounds with TAAR1 antagonist | 40% of 2,400 active | TAAR1-expressing cells, fluorescence antagonist read-out; in the data active means inhibition above about 49%;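 further: CHO-Ga16 host cells challenged with agonist PEA near its EC80; 0% = agonist at EC80 plus vehicle and 100% = vehicle with no agonist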
# Ga16 nonsel ag: counter-screen for TAAR1 antagonists: nonselective Ga16 agonists; shares compounds with TAAR1 antagonist; Ga16-expressing cells, calcium fluorescence, agonist counterscreen; activation, % at 3 µM; 18% of 2,400 active; AID 651953; in the data active means activation above about 12%;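 further: 0% = vehicle wells and 100% = saturating stimulus response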
# TAAR1 ag counter: TAAR1 agonism, antagonist counter-screen; 2% of 2,400 active; activation, % at 3 µM; shares compounds with TAAR1 antagonist; AID 651955; hTAAR1 cell line, fluorescence activation, agonist mode; in the data active means activation above about 37%;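 further: CHO cells stably expressing TAAR1 with calcium dye readout; 0% = DMSO vehicle and 100% = full agonist response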
# Numbers without * were called inactive; nt = not tested or not shown.
SMILES,TAAR1 antagonist,OXTR ag,OXTR potentiate,V1aR counter,TAAR1 ag,TAAR1 nonsel count,TAAR1 antag conf,Ga16 nonsel ag,TAAR1 ag counter
CN(C)c1ccc(Nc2nc(N)c([N+](=O)[O-])c(N3CCOCC3)n2)cc1,54*,1,-9,-1,14,22*,36,7,6
Cc1ccnc(N2CCC(C(=O)Nc3nnc(C)s3)CC2)n1,-13,0,-10,0,4,nt,nt,nt,nt
CCCCCCNc1nc(NCc2ccco2)nc(OCC)n1,-2,-2,-8,-1,3,nt,nt,nt,nt
CCOc1ccc(-n2c(SCC(N)=O)nc3c([nH]c4ccccc43)c2=O)cc1,-4,-1,-5,-1,-1,nt,nt,nt,nt
O=C1C(=Cc2cccs2)C(=O)c2ccccc21,104*,-3,-3,0,-3,4,0,-1,4
COc1ccc(CCN2C(=O)CN=C2Nc2ccc(F)cc2)cc1OC,0,-1,-3,0,5,nt,nt,nt,nt
CC(=O)Nc1ccc(S(=O)(=O)NNC(=O)c2ccc(C)cc2)cc1,1,0,0,0,15,nt,nt,nt,nt
Cc1ccc(C(=O)COC(=O)c2ccc3c(c2)C(=O)N(c2cccc4ncccc24)C3=O)cc1C,4,1,-2,1,5,nt,nt,nt,nt
COc1ccccc1Cn1cccc1C=O,5,-2,-7,-1,9,nt,nt,nt,nt
O=C1c2cccc(OCC(=O)N3CCCc4ccccc43)c2CCN1Cc1ccc(Br)cc1,71*,-1,-3,1,11,40*,51*,8,2
COc1cc(NC(=O)c2ccc(S(=O)(=O)N(C)c3ccccc3OC)cc2)cc(OC)c1,43,2,-8,2,2,nt,nt,nt,nt
NC(=O)c1nsc(C(=O)N(c2ccccc2)C(C(=O)NCc2ccc(F)cc2)c2ccc(O)cc2)c1N (stereo not given),74*,4,-10,6,30,38*,64*,14*,19
C=CCOc1ccc(/C=C/C(=O)OCC(=O)NCc2cccs2)cc1,52*,3,-16,5,22,29*,40,9,24
COc1cc(NC(=S)Nc2ncccc2C)cc(OC)c1OC,2,-1,-12,0,4,nt,nt,nt,nt
CN1C(=O)CSc2ccc(NC(=O)Nc3ccccn3)cc21,70*,-2,0,2,16,21,49*,8,7
CCOc1ccc2[nH]c3c(NCCc4ccc(OC)c(OC)c4)ncnc3c2c1,51*,-3,0,-1,6,18,31,4,1
COc1ccc(C#Cc2ccc(C3=CC(=O)CC(C)(C)C3=O)cc2)cc1,81*,nt,nt,nt,5,28*,43,4,3
COc1ccc(-c2cc(C(=O)N3CCN(c4ncccn4)CC3)c3ccccc3n2)c(OC)c1,74*,-2,0,0,16,31*,54*,8,9
O=C(c1ccncc1)c1ccc(N2CCN(C3CC(=O)N(Cc4cccs4)C3=O)CC2)cc1 (stereo not given),58*,10,-8,16,16,36*,50*,14*,11
CC(C)[C@H](NC(=O)c1ccccc1)C(=O)OCc1nc2scc(-c3ccccc3)c2c(=O)[nH]1,73*,3,-6,9,13,36*,55*,11,14
COc1ccc(NC(=O)N(Cc2cc3cc(OC)ccc3[nH]c2=O)CC2CCCO2)cc1 (stereo not given),56*,-2,-14,-1,13,27*,41,7,5
Cc1cc(C)cc(NC(=O)Nc2cccnc2)c1,-5,nt,nt,nt,18,nt,nt,nt,nt
